Reference: ChEMBL document CHEMBL1811795, “Photolabile ubiquinone analogues for identification and characterization of quinone binding sites in proteins” (Bioorg Med Chem, 2010)
The source made the active and inactive calls. The rule behind the calls is not given here.

Assays:
Escherichia coli [1] = assay: Activity of Escherichia coli WrbA
How it was run: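 Purified E. coli WrbA in 20 mM potassium phosphate pH 7.2, room temperature, with 100 µM FMN, 200 µM NADH and 200 µM quinone; NADH oxidation followed at 340 nm; Vmax reported.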

Bacillus subtilis [2] = assay: Activity of Bacillus subtilis Succinate-ubiquinone oxidoreductase
How it was run: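 Purified detergent-solubilized B. subtilis Complex II ([…]): succinate-driven DCPIP reduction followed at 600 nm, 20 mM succinate, quinone (50 mM as printed) as primary acceptor, 50 mM potassium phosphate pH 7.4 with 1 mM KCN and 0.1 mM EDTA, room temperature, started by quinone; Vmax reported.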

Rhodobacter capsulatus [3] = assay: Activity of Rhodobacter capsulatus NADH-ubiquinone oxidoreductase
How it was run: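 R. capsulatus membranes (aerobic, dark, 32 °C growth) assayed for NADH:quinone reductase at 25 °C: 50 mM Tris–Cl pH 8, 10 mM KCl, 5 mM MgCl2, 0.2 µg/mL gramicidin A, 150 µM NADH. Quinone varied 0.2–3 Km; Michaelis–Menten fit of initial rates gives apparent Km and Vmax. NADH oxidation read at 340 nm.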

[4] = Photo stability of the compound assessed as decomposition at 500 uM after 10 mins of UV-illumination; format: physicochemical
Bacillus subtilis [5] = assay: Inhibition of photo labeled detergent solubilized succinate:ubiquinone oxidoreductase activity in Bacillus subtilis measured in dark
How it was run: (§1)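 Purified Complex II (5 µM, detergent) with 10–75 µM azidoquinone in 50 mM potassium phosphate, 1 mM EDTA, pH 7.4, illuminated on ice with mid-wavelength UV at 7 cm; timed aliquots held dark on ice. SQR activity then measured within 1 h by DCPIP reduction with Q1 as acceptor.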

Rhodobacter capsulatus [6] = assay: Activity of Rhodobacter capsulatus NADH-ubiquinone oxidoreductase at 50 uM post UV-illuminated compound
Bacillus subtilis [7] = assay: Inhibition of Bacillus subtilis Succinate-ubiquinone oxidoreductase using Q0 as substrate
How it was run: (§2)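 Succinate:quinone reductase of purified B. subtilis Complex II, read as DCPIP reduction at 600 nm. Conditions: 20 mM succinate, 50 mM potassium phosphate pH 7.4, 1 mM KCN, 0.1 mM EDTA, room temperature, quinone starting the reaction. HQNO added at 10 µM final; percent inhibition recorded.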

Rhodobacter capsulatus [8] = assay: Activity of Rhodobacter capsulatus NADH-ubiquinone oxidoreductase at 50 uM UV-illuminated compound
How it was run: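 R. capsulatus membranes incubated with 50 µM previously UV-illuminated azidoquinone, then NADH:O2 reductase (NADH oxidase) activity measured. Runs without additions and with the unmodified quinone were done in parallel.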

Rhodobacter capsulatus [9] = assay: Inhibition of NADH:ferricyanide reductase activity of Rhodobacter capsulatus NADH-ubiquinone oxidoreductase at 20 uM after 20 mins of UV-illumination
Rhodobacter capsulatus [10] = assay: Inhibition of NADH:Q1 reductase activity of Rhodobacter capsulatus NADH-ubiquinone oxidoreductase at 20 uM; conditions: TDE = time-dependent effect
How it was run: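 Membranes in Buffer A (50 mM Bis–Tris propane pH 6.8, 20 mM KCl, 10 mM MgCl2) at 1 mg/mL protein, preincubated 5 min dark with ~20 µM azidoquinone, UV-illuminated up to 10 min at 7 cm, 4 °C. NADH:Q1 reductase then read at 340 nm, 25 °C, pH 8.0 Tris–Cl with 5 mM KCN, 100 µM Q1, 150 µM NADH.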

Rhodobacter capsulatus [11] = assay: Inhibition of Rhodobacter capsulatus NADH-ubiquinone oxidoreductase using Q0 as substrate
Rhodobacter capsulatus [12] = assay: Inhibition of Rhodobacter capsulatus NADH-ubiquinone oxidoreductase using AzQ0 as substrate
Rhodobacter capsulatus [13] = assay: Inhibition of Rhodobacter capsulatus NADH-ubiquinone oxidoreductase using Q1 as substrate
Rhodobacter capsulatus [14] = assay: Inhibition of Rhodobacter capsulatus NADH-ubiquinone oxidoreductase using AzQ1 as substrate
Rhodobacter capsulatus [15] = assay: Inhibition of Rhodobacter capsulatus NADH-ubiquinone oxidoreductase using DMB as substrate
Rhodobacter capsulatus [16] = assay: Inhibition of Rhodobacter capsulatus NADH-ubiquinone oxidoreductase using DAzB as substrate
Bacillus subtilis [17] = assay: Inhibition of Bacillus subtilis Succinate-ubiquinone oxidoreductase using Q1 as substrate
How it was run: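 Purified B. subtilis Complex II (from a strain overproducing it, solubilised in dodecylmaltoside), 5 µM, in 50 mM potassium phosphate, 1 mM EDTA, pH 7.4. Illuminated on ice with mid-wavelength UV at 7 cm, with 10–75 µM azidoquinone. Samples held dark on ice, then assayed within 1 h: succinate:Q1 reductase, read as DCPIP reduction at 600 nm, room temperature.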

Rhodobacter capsulatus [18] = assay: Inhibition of NADH:Q1 reductase activity of Rhodobacter capsulatus NADH-ubiquinone oxidoreductase at 20 uM after 5 mins of UV-illumination
How it was run: (§3)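 R. capsulatus membranes, 1 mg/mL protein in Bis–Tris propane buffer pH 6.8, preincubated 5 min in the dark with about 20 µM azidoquinone. Then illuminated with mid-wavelength UV at 7 cm, 4 °C, in a quartz cuvette. Where stated, 5 µM NADH was added (with KCN) before illumination. NADH:Q1 reductase assayed straight after: 340 nm, 25 °C, Tris–Cl pH 8.0, 5 mM KCN, 100 µM Q1, 150 µM NADH, gramicidin.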

Rhodobacter capsulatus [19] = assay: Inhibition of NADH:Q1 reductase activity of Rhodobacter capsulatus NADH-ubiquinone oxidoreductase at 20 uM after 5 mins of UV-illumination in presence of 5 uM NADH; how it was run: as §3
Escherichia coli [20] = assay: Inhibition of photo labeled Escherichia coli WrbA activity at 50 uM; conditions: TDE = time-dependent effect
How it was run: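 WrbA (10 µM) with 50 µM azidoquinone in 20 mM potassium phosphate pH 7.2, on ice, under mid-wavelength UV light at 7 cm; aliquots taken over time and kept dark on ice. Activity then read within 1 h as NADH oxidation at 340 nm with 100 µM FMN, 200 µM NADH and 200 µM quinone.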

Bacillus subtilis [21] = assay: Inhibition of photo labeled detergent solubilized succinate:ubiquinone oxidoreductase activity of respiratory chain in Bacillus subtilis after 5 mins of UV-illumination; how it was run: as §1
Bacillus subtilis [22] = assay: Inhibition of Bacillus subtilis Succinate-ubiquinone oxidoreductase using AzQ0 as substrate; how it was run: as §2

SMILES	Vmax (microM/min/mg) (Escherichia coli [1])	Vmax (microM/min/mg) (Bacillus subtilis [2])	Km (Rhodobacter capsulatus [3])	Vmax (Rhodobacter capsulatus [3])	inhibition (Bacillus subtilis [5])	further results
CC1=CC(=O)C(N=[N+]=[N-])=C(C)C1=O	464	4.72	86 µM	0.59 µmol/min/mg	inactive	Stability [4]: Unstable; inhibition (Rhodobacter capsulatus [6]): inactive
COC1=C(OC)C(=O)C(C)=CC1=O	684	2.19	75 µM	0.37 µmol/min/mg	inactive	Imax (Bacillus subtilis [7]): 88%
COC1=C(OC)C(=O)C(CCCCCN=[N+]=[N-])=C(C)C1=O	–	2.57	21 µM	0.35 µmol/min/mg	inactive	inhibition (Rhodobacter capsulatus [8]): 20%; inhibition (Rhodobacter capsulatus [9]): inactive; inhibition (Rhodobacter capsulatus [10]): tde
C/C=C(\C)[C@H](O)[C@H](C)/C=C(C)/C=C/C/C(C)=C/Cc1nc(OC)c(OC)c(O)c1C	–	–	–	–	–	Imax (Rhodobacter capsulatus [11]): 68%; Imax (Rhodobacter capsulatus [12]): 68%; Imax (Rhodobacter capsulatus [13]): 73%; Imax (Rhodobacter capsulatus [14]): 79%; Imax (Rhodobacter capsulatus [15]): 75%; Imax (Rhodobacter capsulatus [16]): 71%
COC1=C(OC)C(=O)C(CC=C(C)C)=C(C)C1=O	< 10	2.52	23 µM	0.67 µmol/min/mg	inactive	Imax (Bacillus subtilis [17]): 90%
[N-]=[N+]=NC1=CC(=O)C=CC1=O	–	–	–	–	–	inhibition (Rhodobacter capsulatus [18]): Active; inhibition (Rhodobacter capsulatus [19]): Active
COC1=C(OC)C(=O)C(N=[N+]=[N-])=C(C)C1=O	724	3.72	52 µM	0.58 µmol/min/mg	inactive	Stability [4]: Stable; inhibition (Escherichia coli [20]): tde; inhibition (Bacillus subtilis [21]): Active; inhibition (Rhodobacter capsulatus [8]): 20%; Imax (Bacillus subtilis [22]): 89%
C=C(C)[C@H]1Cc2c(ccc3c2O[C@@H]2COc4cc(OC)c(OC)cc4[C@@H]2C3=O)O1	–	–	–	–	–	Imax (Rhodobacter capsulatus [11]): 48%; Imax (Rhodobacter capsulatus [12]): 53%; Imax (Rhodobacter capsulatus [13]): 68%; Imax (Rhodobacter capsulatus [14]): 79%; Imax (Rhodobacter capsulatus [15]): 63%; Imax (Rhodobacter capsulatus [16]): 53%
CC1=CC(=O)C=C(C)C1=O	546	3.99	100 µM	0.35 µmol/min/mg	inactive	–
